Laboratory results taken from ChEMBL document CHEMBL1145020, “Synthesis and structure-activity relationships of 6,7-disubstituted 4-anilinoquinoline-3-carbonitriles. The design of an orally active, irreversible inhibitor of the tyrosine kinase activity of the epidermal growth factor receptor (EGFR) and the human epidermal growth factor receptor-2 (HER-2)” (J Med Chem, 2003).

Tests used:
[1] = biological target: Epidermal growth factor receptor (Homo sapiens, UniProt P00533)
SW-620 = test: Concentration required to inhibit growth of human carcinoma colon (SW620) cell line; type: functional, cell-based
[2] = biological target: Receptor tyrosine-protein kinase erbB-2 (Homo sapiens, UniProt P04626); test: Concentration required to inhibit autophosphorylation of cytoplasmic domain of human epidermal growth factor receptor-2
A-431 = test: Concentration required to inhibit growth of human carcinoma epidermoid (A431) cell line; type: functional, cell-based
[3] = Concentration required to inhibit growth of human carcinoma breast (SKBR3) cell line; type: functional; settings: SK-BR-3
In short: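 Cell growth inhibition measured from dose–response curves at five concentrations. […] Reported values average at least two determinations.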

Sequence of Epidermal growth factor receptor (P00533 whole entry): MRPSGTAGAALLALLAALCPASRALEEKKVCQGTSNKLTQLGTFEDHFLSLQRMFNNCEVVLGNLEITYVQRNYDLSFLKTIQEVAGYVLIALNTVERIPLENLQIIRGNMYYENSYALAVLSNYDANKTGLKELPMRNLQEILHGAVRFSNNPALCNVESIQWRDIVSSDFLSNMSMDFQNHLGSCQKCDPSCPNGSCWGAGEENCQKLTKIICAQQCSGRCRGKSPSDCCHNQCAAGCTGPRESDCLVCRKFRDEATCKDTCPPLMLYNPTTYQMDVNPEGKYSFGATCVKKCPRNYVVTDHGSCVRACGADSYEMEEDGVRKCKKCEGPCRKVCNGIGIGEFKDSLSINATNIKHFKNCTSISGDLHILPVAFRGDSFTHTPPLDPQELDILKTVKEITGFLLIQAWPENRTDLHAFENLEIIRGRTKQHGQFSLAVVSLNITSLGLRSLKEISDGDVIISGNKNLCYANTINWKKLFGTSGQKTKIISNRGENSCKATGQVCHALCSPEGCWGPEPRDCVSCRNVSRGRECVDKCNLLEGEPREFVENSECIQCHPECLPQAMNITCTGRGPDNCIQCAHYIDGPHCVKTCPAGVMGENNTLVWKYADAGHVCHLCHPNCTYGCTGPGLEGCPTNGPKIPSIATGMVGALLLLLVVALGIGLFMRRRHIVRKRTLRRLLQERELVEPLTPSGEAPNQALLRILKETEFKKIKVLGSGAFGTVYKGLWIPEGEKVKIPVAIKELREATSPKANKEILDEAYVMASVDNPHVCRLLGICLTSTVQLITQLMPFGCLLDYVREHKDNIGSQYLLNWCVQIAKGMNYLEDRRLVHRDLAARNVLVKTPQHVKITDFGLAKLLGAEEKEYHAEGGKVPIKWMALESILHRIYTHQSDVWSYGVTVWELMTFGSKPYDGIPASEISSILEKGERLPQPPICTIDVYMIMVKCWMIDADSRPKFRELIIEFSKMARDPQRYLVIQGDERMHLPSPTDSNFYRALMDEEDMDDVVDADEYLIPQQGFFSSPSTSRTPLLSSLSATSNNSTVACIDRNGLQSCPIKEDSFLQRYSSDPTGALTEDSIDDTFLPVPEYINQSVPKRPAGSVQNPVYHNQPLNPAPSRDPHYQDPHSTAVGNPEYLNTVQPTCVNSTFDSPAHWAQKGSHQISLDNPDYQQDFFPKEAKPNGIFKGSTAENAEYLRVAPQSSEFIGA
Sequence of Receptor tyrosine-protein kinase erbB-2 (P04626 whole entry, the tested form may be a part): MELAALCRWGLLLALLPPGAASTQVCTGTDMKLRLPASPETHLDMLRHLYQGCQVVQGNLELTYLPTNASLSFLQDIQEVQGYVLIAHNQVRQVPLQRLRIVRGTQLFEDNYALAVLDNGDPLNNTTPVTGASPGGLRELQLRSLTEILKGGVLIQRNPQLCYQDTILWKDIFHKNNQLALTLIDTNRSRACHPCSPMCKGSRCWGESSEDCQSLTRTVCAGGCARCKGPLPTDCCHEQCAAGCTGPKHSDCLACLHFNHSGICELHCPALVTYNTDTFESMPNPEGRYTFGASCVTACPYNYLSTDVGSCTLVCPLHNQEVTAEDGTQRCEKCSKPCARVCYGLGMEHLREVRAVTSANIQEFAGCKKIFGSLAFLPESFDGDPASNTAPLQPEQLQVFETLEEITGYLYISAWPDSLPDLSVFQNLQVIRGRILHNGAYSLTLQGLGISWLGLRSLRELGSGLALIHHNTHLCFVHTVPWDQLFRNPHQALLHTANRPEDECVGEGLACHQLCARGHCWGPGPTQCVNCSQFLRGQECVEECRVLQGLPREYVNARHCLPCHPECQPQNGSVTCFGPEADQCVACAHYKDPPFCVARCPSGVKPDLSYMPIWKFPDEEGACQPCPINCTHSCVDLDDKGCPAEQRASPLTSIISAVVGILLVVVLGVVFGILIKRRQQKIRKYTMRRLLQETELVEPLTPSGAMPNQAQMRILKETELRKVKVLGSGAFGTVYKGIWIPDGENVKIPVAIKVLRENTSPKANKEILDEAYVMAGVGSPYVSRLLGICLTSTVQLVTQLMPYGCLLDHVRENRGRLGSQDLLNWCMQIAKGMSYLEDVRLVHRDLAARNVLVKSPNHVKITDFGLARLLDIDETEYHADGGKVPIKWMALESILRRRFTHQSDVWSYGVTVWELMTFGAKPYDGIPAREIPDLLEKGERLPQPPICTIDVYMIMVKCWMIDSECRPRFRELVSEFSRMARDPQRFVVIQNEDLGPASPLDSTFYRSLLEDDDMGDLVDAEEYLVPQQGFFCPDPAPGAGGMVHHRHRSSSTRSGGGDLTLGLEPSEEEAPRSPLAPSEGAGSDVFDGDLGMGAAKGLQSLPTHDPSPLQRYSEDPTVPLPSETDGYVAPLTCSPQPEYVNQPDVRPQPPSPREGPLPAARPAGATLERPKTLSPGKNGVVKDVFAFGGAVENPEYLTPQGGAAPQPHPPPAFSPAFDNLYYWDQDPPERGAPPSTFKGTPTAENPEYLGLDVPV

Question: For `COc1cc(NC(=O)/C=C/CN(C)C)cc2c(Nc3cccc(Br)c3)c(C#N)cnc12`, which IC50 [1] is on record?
Answer: 2880 nM

Question: What about the IC50 (SW-620) of the same molecule?
Answer: 8970 nM

Question: What about the IC50 [2] of the same molecule?
Answer: 9350 nM

Question: What about the IC50 (A-431) of the same molecule?
Answer: 2520 nM

Question: And the IC50 [3]?
Answer: 2520 nM

Question: For `CC#CC(=O)Nc1ccc2ncc(C#N)c(Nc3cccc(Br)c3)c2c1`, which IC50 [1] is on record?
Answer: 940 nM

Question: And the IC50 (SW-620)?
Answer: 12300 nM

Question: And the IC50 [2]?
Answer: 3870 nM

Question: What about the IC50 (A-431) of the same molecule?
Answer: 5030 nM

Question: And the IC50 [3]?
Answer: 5500 nM

Question: Which IC50 (SW-620) does the source give for `CCN(CC)C(C)/C=C/C(=O)Nc1cc2c(Nc3ccc(F)c(Cl)c3)c(C#N)cnc2cc1OC` (stereo not drawn) here?
Answer: 880 nM

Question: And the IC50 [2]?
Answer: 9580 nM

Question: What about the IC50 [3] of the same molecule?
Answer: 310 nM

Question: Which IC50 [1] does the source give for `CN(C)C/C=C/C(=O)Nc1ccc2ncc(C#N)c(Nc3cccc(Br)c3)c2c1` here?
Answer: 310 nM

Question: And the IC50 (SW-620)?
Answer: 5480 nM

Question: What about the IC50 [2] of the same molecule?
Answer: 4160 nM

Question: What about the IC50 (A-431) of the same molecule?
Answer: 450 nM

Question: What about the IC50 [3] of the same molecule?
Answer: 180 nM

Question: With `COCC#CC(=O)Nc1ccc2ncc(C#N)c(Nc3cccc(Br)c3)c2c1` as the molecule, how does the IC50 [1] read?
Answer: 960 nM

Question: What about the IC50 (SW-620) of the same molecule?
Answer: 520 nM

Question: What about the IC50 [2] of the same molecule?
Answer: 300 nM

Question: What about the IC50 (A-431) of the same molecule?
Answer: 280 nM

Question: And the IC50 [3]?
Answer: 350 nM

Question: For `COc1cc2ncc(C#N)c(Nc3cccc(Br)c3)c2cc1NC(=O)/C=C/CN1CCOCC1`, which IC50 (SW-620) is on record?
Answer: 5380 nM

Question: And the IC50 [2]?
Answer: 34100 nM

Question: And the IC50 [3]?
Answer: 120 nM

Question: Which IC50 [2] does the source give for `C/C=C/C(=O)Nc1cc2c(Nc3ccc(F)c(Cl)c3)c(C#N)cnc2cc1OCC` here?
Answer: 21500 nM

Question: And the IC50 [3]?
Answer: 170 nM

Question: Which IC50 (SW-620) does the source give for `COc1cc2ncc(C#N)c(Nc3ccc(F)c(Cl)c3)c2cc1NC(=O)/C=C/CN(C)C` here?
Answer: 910 nM

Question: What about the IC50 [2] of the same molecule?
Answer: 4490 nM

Question: What about the IC50 [3] of the same molecule?
Answer: 40 nM

Question: For `N#Cc1cnc2ccc(NC(=O)/C=C/CN3CCOCC3)cc2c1Nc1ccc(F)c(Cl)c1`, which IC50 (SW-620) is on record?
Answer: 6330 nM

Question: What about the IC50 [2] of the same molecule?
Answer: 8740 nM

Question: And the IC50 [3]?
Answer: 220 nM

Question: With `C=C(CN1CCOCC1)C(=O)Nc1ccc2ncc(C#N)c(Nc3ccc(F)c(Cl)c3)c2c1` as the molecule, how does the IC50 (SW-620) read?
Answer: 490 nM

Question: And the IC50 [2]?
Answer: 4390 nM

Question: What about the IC50 [3] of the same molecule?
Answer: 220 nM

Question: For `CCOc1cc2ncc(C#N)c(Nc3cccc(Br)c3)c2cc1NC(=O)/C=C/CN1CCOCC1`, which IC50 (SW-620) is on record?
Answer: 2880 nM

Question: And the IC50 [2]?
Answer: 34000 nM

Question: And the IC50 [3]?
Answer: 70 nM

Question: For `CCCN(CC#CC(=O)Nc1ccc2ncc(C#N)c(Nc3cccc(Br)c3)c2c1)CCC`, which IC50 [1] is on record?
Answer: 130 nM

Question: And the IC50 (SW-620)?
Answer: 400 nM

Question: And the IC50 [2]?
Answer: 370 nM

Question: What about the IC50 (A-431) of the same molecule?
Answer: 240 nM

Question: What about the IC50 [3] of the same molecule?
Answer: 80 nM

Question: For `COc1cc2ncc(C#N)c(Nc3ccc(F)c(Cl)c3)c2cc1NC(=O)/C=C/CN1CCOCC1`, which IC50 (SW-620) is on record?
Answer: 6670 nM

Question: What about the IC50 [2] of the same molecule?
Answer: 31400 nM

Question: What about the IC50 [3] of the same molecule?
Answer: 110 nM

Question: Which results are given for `COCC#CC(=O)Nc1cc2c(Nc3cccc(Br)c3)c(C#N)cnc2cc1OC`?
Answer: IC50 [1]: 790 nM; IC50 (SW-620): 1770 nM; IC50 [2]: 380 nM; IC50 (A-431): 730 nM; IC50 [3]: 290 nM

Question: With `CCOc1cc2ncc(C#N)c(Nc3cccc(Br)c3)c2cc1NC(=O)/C=C/CN(C)C` as the molecule, how does the IC50 (SW-620) read?
Answer: 1150 nM

Question: What about the IC50 [2] of the same molecule?
Answer: 2970 nM

Question: What about the IC50 [3] of the same molecule?
Answer: 30 nM

Question: Which IC50 [1] does the source give for `C=C(CN(C)C)C(=O)Nc1cc2c(Nc3ccc(F)c(Cl)c3)c(C#N)cnc2cc1OCC` here?
Answer: 560 nM

Question: What about the IC50 (SW-620) of the same molecule?
Answer: 320 nM

Question: And the IC50 [2]?
Answer: 1210 nM

Question: What about the IC50 (A-431) of the same molecule?
Answer: 180 nM

Question: And the IC50 [3]?
Answer: 90 nM

Question: For `C=CC(=O)Nc1cc2c(Nc3cccc(Br)c3)c(C#N)cnc2cc1OC`, which IC50 (SW-620) is on record?
Answer: 1880 nM

Question: What about the IC50 [2] of the same molecule?
Answer: 4680 nM

Question: What about the IC50 (A-431) of the same molecule?
Answer: 310 nM

Question: And the IC50 [3]?
Answer: 120 nM

Question: With `COc1cc(NC(=O)/C=C/CN2CCOCC2)cc2c(Nc3cccc(Br)c3)c(C#N)cnc12` as the molecule, how does the IC50 (SW-620) read?
Answer: 9570 nM

Question: And the IC50 [2]?
Answer: 23600 nM

Question: What about the IC50 [3] of the same molecule?
Answer: 2660 nM

Question: Which IC50 (SW-620) does the source give for `CC(C)N(CC#CC(=O)Nc1ccc2ncc(C#N)c(Nc3cccc(Br)c3)c2c1)C(C)C` here?
Answer: 250 nM

Question: And the IC50 [2]?
Answer: 320 nM

Question: And the IC50 (A-431)?
Answer: 140 nM

Question: What about the IC50 [3] of the same molecule?
Answer: 40 nM

Question: Which IC50 [1] does the source give for `C=CC(=O)Nc1ccc2ncc(C#N)c(Nc3cccc(Br)c3)c2c1` here?
Answer: 590 nM

Question: What about the IC50 (SW-620) of the same molecule?
Answer: 3380 nM

Question: And the IC50 [2]?
Answer: 1630 nM

Question: And the IC50 (A-431)?
Answer: 360 nM

Question: And the IC50 [3]?
Answer: 440 nM

Question: What does the source list for `COc1cc2ncc(C#N)c(Nc3ccc(F)c(Cl)c3)c2cc1NC(=O)/C=C/C(C)N1CCOCC1` (stereo not drawn)?
Answer: IC50 (SW-620): 4940 nM; IC50 [2]: 34000 nM; IC50 [3]: 200 nM

Question: With `CCN(CC)C/C=C/C(=O)Nc1cc2c(Nc3ccc(F)c(Cl)c3)c(C#N)cnc2cc1OC` as the molecule, how does the IC50 (SW-620) read?
Answer: 660 nM

Question: What about the IC50 [2] of the same molecule?
Answer: 7800 nM

Question: And the IC50 [3]?
Answer: 50 nM

Question: Which IC50 [3] does the source give for `CCOc1cc2ncc(C#N)c(Nc3ccc(F)c(Cl)c3)c2cc1NC(=O)/C=C/CN(C)C` [PELITINIB] here?
Answer: 10 nM

Question: What does the source list for `COc1cc2ncc(C#N)c(Nc3cccc(Br)c3)c2cc1NC(=O)/C=C/CN(C)C`?
Answer: IC50 [1]: 790 nM; IC50 (SW-620): 1170 nM; IC50 [2]: 5660 nM; IC50 (A-431): 140 nM; IC50 [3]: 30 nM

Question: What does the source list for `CN(C)C/C=C/C(=O)Nc1cc2c(Nc3ccc(F)c(Cl)c3)c(C#N)cnc2cc1OC(F)(F)F`?
Answer: IC50 (SW-620): 1460 nM; IC50 [2]: 4130 nM; IC50 [3]: 300 nM

Question: Which results are given for `COC[C@@H]1CCCN1CC#CC(=O)Nc1ccc2ncc(C#N)c(Nc3cccc(Br)c3)c2c1`?
Answer: IC50 [1]: 150 nM; IC50 (SW-620): 4140 nM; IC50 [2]: 1220 nM; IC50 (A-431): 1200 nM; IC50 [3]: 540 nM

Question: With `CN(C)C/C=C/C(=O)Nc1ccc2ncc(C#N)c(Nc3ccc(F)c(Cl)c3)c2c1` as the molecule, how does the IC50 [1] read?
Answer: 650 nM

Question: What about the IC50 (SW-620) of the same molecule?
Answer: 880 nM

Question: And the IC50 [2]?
Answer: 1950 nM

Question: And the IC50 (A-431)?
Answer: 150 nM

Question: And the IC50 [3]?
Answer: 50 nM

Question: With `CC#CC(=O)Nc1cc2c(Nc3cccc(Br)c3)c(C#N)cnc2cc1OC` as the molecule, how does the IC50 [1] read?
Answer: 910 nM

Question: And the IC50 (SW-620)?
Answer: 7580 nM

Question: What about the IC50 [2] of the same molecule?
Answer: 2120 nM

Question: And the IC50 (A-431)?
Answer: 5120 nM

Question: And the IC50 [3]?
Answer: 8360 nM

Question: For `N#Cc1cnc2ccc(NC(=O)C#CCN3CCSCC3)cc2c1Nc1cccc(Br)c1`, which IC50 [1] is on record?
Answer: 550 nM

Question: And the IC50 (SW-620)?
Answer: 350 nM

Question: And the IC50 [2]?
Answer: 1040 nM

Question: And the IC50 (A-431)?
Answer: 100 nM

Question: And the IC50 [3]?
Answer: 70 nM

Question: With `COCCOCC#CC(=O)Nc1ccc2ncc(C#N)c(Nc3cccc(Br)c3)c2c1` as the molecule, how does the IC50 [1] read?
Answer: 930 nM

Question: And the IC50 (SW-620)?
Answer: 340 nM

Question: What about the IC50 [2] of the same molecule?
Answer: 450 nM

Question: What about the IC50 (A-431) of the same molecule?
Answer: 270 nM

Question: What about the IC50 [3] of the same molecule?
Answer: 390 nM

Question: For `COc1cc2ncc(C#N)c(Nc3ccc(F)c(Cl)c3)c2cc1NC(=O)/C=C/C(C)N(C)C` (stereo not drawn), which IC50 (SW-620) is on record?
Answer: 1130 nM

Question: What about the IC50 [2] of the same molecule?
Answer: 11800 nM

Question: And the IC50 [3]?
Answer: 190 nM

Question: What does the source list for `C/C=C/C(=O)Nc1ccc2ncc(C#N)c(Nc3cccc(Br)c3)c2c1`?
Answer: IC50 (SW-620): 12300 nM; IC50 (A-431): 4400 nM; IC50 [3]: 10100 nM

Question: With `COc1cc2ncc(C#N)c(Nc3cccc(Br)c3)c2cc1NC(=O)C#CCN(C)C` as the molecule, how does the IC50 [1] read?
Answer: 90 nM

Question: And the IC50 (SW-620)?
Answer: 300 nM

Question: And the IC50 [2]?
Answer: 180 nM

Question: And the IC50 (A-431)?
Answer: 110 nM

Question: And the IC50 [3]?
Answer: 120 nM
